Data from ChEMBL document CHEMBL3098012, “A novel tamoxifen derivative, ridaifen-F, is a nonpeptidic small-molecule proteasome inhibitor” (Eur J Med Chem, 2014).
Activity calls are given as the source filed them. No cut-off for these calls is given here.

Key:
Homo sapiens [1] = species on record: Homo sapiens; assay: Inhibition of cathepsin (unknown origin) at >10 uM
Homo sapiens [2] = species on record: Homo sapiens; assay: Inhibition of calpain (unknown origin) at >10 uM
[3] = molecular target: T1, Proteasome Macropain subunit MB1 (Homo sapiens, UniProt P28074); assay: Inhibition of chymotrypsin-like activity of human 20S proteasome beta 5 subunit assessed as hydrolysis of succinyl-LLVY-AMC fluorogenic substrate measured for 1 hr by fluorometric analysis
T1 sequence (P28074 whole entry): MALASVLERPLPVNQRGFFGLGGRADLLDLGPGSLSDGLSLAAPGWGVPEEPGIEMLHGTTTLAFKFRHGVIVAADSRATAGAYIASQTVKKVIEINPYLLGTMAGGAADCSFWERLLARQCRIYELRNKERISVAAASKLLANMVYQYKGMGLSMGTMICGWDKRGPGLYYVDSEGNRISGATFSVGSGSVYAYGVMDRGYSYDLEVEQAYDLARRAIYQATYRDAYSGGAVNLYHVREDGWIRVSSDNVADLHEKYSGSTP
In short: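 Purified human 20S proteasome (0.1 µg) incubated at 37 °C with 50 µM succinyl-LLVY-AMC (CT-L) or 20 µM Z-LLE-AMC (PGPH) and compound at 0.01–10 µM in 25 mM HEPES, 0.5 mM EDTA, 0.03% SDS. IC50 taken from inhibition curve; means of three experiments.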

HL-60 = assay: Cytotoxicity against […] human HL60 cells after 48 hrs by MTT assay; format: functional; settings: HL-60, 48 h
In short: (§1)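 HEK293 (DMEM) or HL-60 (IMDM) cells, each with 10% FBS plus penicillin/streptomycin, seeded 5×10^3 cells/well in duplicate. Exposed 48 h to compound at […]. MTT reduction read as 560/750 nm absorbance ratio after HCl/2-propanol extraction. CyT50 from inhibition curve; means of triplicate.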

[4] = Cytotoxicity against ER-negative HEK293 cells after 48 hrs by MTT assay; format: cell-based; settings: human; in short: as §1
[5] = molecular target: T1, Proteasome Macropain subunit MB1; assay: Noncompetitive inhibition of chymotrypsin-like activity of human 20S proteasome beta 5 subunit assessed as hydrolysis of succinyl-LLVY-AMC fluorogenic substrate Lineweaver-Burk plot analysis
[6] = molecular target: Proteasome Macropain subunit (Homo sapiens) (UniProt P49721); assay: Inhibition of biotin-labeled belactosin A binding to human 20S proteasome beta 2 subunit at 1 to 100 uM preincubated for 1 hr followed by biotin-labeled belactosin A treatment measured after 1 hr by Western blotting analysis
In short: (§2)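 Purified human 20S proteasomes preincubated with varying inhibitor concentrations 1 h at 37 °C, then biotin-belactosin A added at 1 μM for a further 1 h. Proteins separated by SDS-PAGE, blotted to PVDF, blocked with 5% skim milk; biotin-labeled subunits detected with streptavidin-HRP and ECL. MG132 used as control.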

HeLa [7] = assay: Induction of apoptosis in human HeLa cells assessed as PARP cleavage at 1 to 60 uM after 24 hrs by Western blotting analysis; format: functional, cell-based
In short: (§3)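 HeLa cells seeded 4×10^5 cells/well, incubated 24 h with varying compound concentrations; PARP cleavage detected in lysates by Western blotting.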

[8] = molecular target: T2, Proteasome component C5 (Homo sapiens) (UniProt P20618); assay: Inhibition of biotin-labeled belactosin A binding to human 20S proteasome beta 1 subunit at 1 to 100 uM preincubated for 1 hr followed by biotin-labeled belactosin A treatment measured after 1 hr by Western blotting analysis; in short: as §2
T2 sequence (whole entry): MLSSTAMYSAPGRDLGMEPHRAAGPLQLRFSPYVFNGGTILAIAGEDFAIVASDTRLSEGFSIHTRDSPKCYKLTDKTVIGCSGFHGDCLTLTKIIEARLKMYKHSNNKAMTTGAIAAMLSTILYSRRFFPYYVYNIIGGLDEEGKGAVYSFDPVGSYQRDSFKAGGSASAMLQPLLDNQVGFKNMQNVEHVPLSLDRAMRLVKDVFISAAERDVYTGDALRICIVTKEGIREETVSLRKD

HeLa [9] = assay: Inhibition of proteasome in human HeLa cells assessed as accumulation of ubiquitinated proteins at 60 uM after 24 hrs by Western blotting analysis; format: cell-based
In short: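 HeLa cells, 4×10^5 cells/well, treated 24 h with compound; vehicle control 0.25% DMSO. Lysed in Tris–HCl/2% SDS/glycerol buffer with protease and phosphatase inhibitors; 30 µg protein run on SDS-PAGE, PVDF blot probed with anti-ubiquitin (1:200), actin as loading reference, HRP secondary, ECL detection.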

[10] = molecular target: T3, Proteasome Macropain subunit MB1 (Homo sapiens) (UniProt P28074); assay: Inhibition of biotin-labeled belactosin A binding to human 20S proteasome beta 5 subunit at 100 uM preincubated for 1 hr followed by biotin-labeled belactosin A treatment measured after 1 hr by Western blotting analysis
T3 sequence (whole entry): T1 sequence (P28074 whole entry)
In short: (§4)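 Purified human 20S proteasome preincubated 1 h at 37 °C with varying compound levels, then biotin-belactosin A added to 1 µM for a further 1 h. Proteins separated by SDS-PAGE, blotted to PVDF, milk-blocked; biotin-labelled subunits detected with streptavidin-HRP and ECL.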

[11] = molecular target: T3, Proteasome Macropain subunit MB1 (Homo sapiens); assay: Inhibition of biotin-labeled belactosin A binding to human 20S proteasome beta 5 subunit at 1 to 100 uM preincubated for 1 hr followed by biotin-labeled belactosin A treatment measured after 1 hr by Western blotting analysis; in short: as §4
[12] = molecular target: T2, Proteasome component C5 (Homo sapiens); assay: Inhibition of biotin-labeled belactosin A binding to human 20S proteasome beta 1 subunit at 10 uM preincubated for 1 hr followed by biotin-labeled belactosin A treatment measured after 1 hr by Western blotting analysis; in short: as §4
[13] = molecular target: T2, Proteasome component C5 (Homo sapiens); assay: Inhibition of biotin-labeled belactosin A binding to human 20S proteasome beta 1 subunit preincubated for 1 hr followed by biotin-labeled belactosin A treatment measured after 1 hr by Western blotting analysis; in short: as §4
HeLa [14] = assay: Induction of apoptosis in human HeLa cells assessed as PARP cleavage after 24 hrs by Western blotting analysis; format: functional, cell-based; in short: as §3

Proteasome Macropain subunit (Homo sapiens), sequence (P49721 whole entry): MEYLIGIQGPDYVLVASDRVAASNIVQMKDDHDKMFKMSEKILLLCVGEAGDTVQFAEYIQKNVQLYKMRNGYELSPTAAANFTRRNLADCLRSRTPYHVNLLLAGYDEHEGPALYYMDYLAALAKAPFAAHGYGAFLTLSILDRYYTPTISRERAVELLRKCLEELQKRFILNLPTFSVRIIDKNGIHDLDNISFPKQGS

Row | Structure (SMILES) | IC50 [3] | CC50 (HL-60) | CC50 at 48 h [4] | other results
1 | CCC(=C(c1ccc(OCCCN2CCCC2)cc1)c1ccc(OCCCN2CCCC2)cc1)c1ccccc1 | > 10 µM |  |  | inhibition (Homo sapiens [1]): inactive; inhibition (Homo sapiens [2]): inactive
2 | c1cc(C(=C2CCCCC2)c2ccc(OCCN3CCCCCC3)cc2)ccc1OCCN1CCCCCC1 | 2.19 µM | 11.7 µM | 12.5 µM | 
3 | CC(c1ccc(OCCN2CCCCCC2)cc1)c1ccc(OCCN2CCCCCC2)cc1 | 0.8 µM | 21.4 µM | 8.12 µM | 
4 | CCCCC(CCCC)=C(c1ccc(OCCN2CCCCCC2)cc1)c1ccc(OCCN2CCCCCC2)cc1 | > 10 µM | 25.3 µM | > 30 µM | 
5 | C(=C(c1ccc(OCCN2CCCCCC2)cc1)c1ccc(OCCN2CCCCCC2)cc1)c1ccccc1 | 0.58 µM | 9.73 µM | 6.06 µM | Ki [5]: 0.87 µM
6 | CC(C)(c1ccc(OCCN2CCCCCC2)cc1)c1ccc(OCCN2CCCCCC2)cc1 | 0.75 µM | 17.6 µM | 7.61 µM | 
7 | CCC(=C(c1ccc(OCCN2CCOCC2)cc1)c1ccc(OCCN2CCOCC2)cc1)c1ccccc1 | 7.19 µM |  |  | inhibition (Homo sapiens [1]): inactive; inhibition (Homo sapiens [2]): inactive
8 | c1ccc(Cc2ccc(OCCN3CCCCCC3)cc2)cc1 | > 10 µM | > 30 µM | 27 µM | inhibition [6]: Active; Activity (HeLa [7]): inactive; inhibition [8]: Active
9 | CC(C)=C(c1ccc(OCCN2CCCCCC2)cc1)c1ccc(OCCN2CCCCCC2)cc1 | 1.66 µM | 10.7 µM | 11.1 µM | 
10 | CCCCCCC(CCCCCC)=C(c1ccc(OCCN2CCCCCC2)cc1)c1ccc(OCCN2CCCCCC2)cc1 | > 10 µM | > 30 µM | > 30 µM | 
11 | CC(O)(c1ccc(OCCN2CCCCCC2)cc1)c1ccc(OCCN2CCCCCC2)cc1 | 1.66 µM | 7.06 µM | 22.7 µM | 
12 | O=C(c1ccc(OCCN2CCCCCC2)cc1)c1ccc(OCCN2CCCCCC2)cc1 | 1.65 µM | > 30 µM | 13.9 µM | 
13 | CCCC(CCC)=C(c1ccc(OCCN2CCCCCC2)cc1)c1ccc(OCCN2CCCCCC2)cc1 | 3.38 µM | > 30 µM | > 30 µM | 
14 | CCCC(=C(c1ccc(OCCN2CCCCCC2)cc1)c1ccc(OCCN2CCCCCC2)cc1)c1ccccc1 | 1.37 µM | 4.3 µM | 26.8 µM | 
15 | CCCCCC(CCCCC)=C(c1ccc(OCCN2CCCCCC2)cc1)c1ccc(OCCN2CCCCCC2)cc1 | > 10 µM | > 30 µM | 14.5 µM | 
16 | CC(=C(c1ccc(OCCN2CCCCCC2)cc1)c1ccc(OCCN2CCCCCC2)cc1)c1ccccc1 | 0.9 µM | 6.87 µM | 18.9 µM | 
17 | CCC(=C(c1ccc(OCCN(CC)CC)cc1)c1ccc(OCCN(CC)CC)cc1)c1ccccc1 | > 10 µM |  |  | inhibition (Homo sapiens [1]): inactive; inhibition (Homo sapiens [2]): inactive
18 | c1cc(OCCN2CCCCCC2)ccc1Cc1ccc(OCCN2CCCCCC2)cc1 | 0.67 µM | 14.5 µM | 10.9 µM | inhibition (HeLa [9]): Active; inhibition [10]: Active; inhibition [11]: Active; inhibition [12]: Active; inhibition [13]: Dose-dependent effect; Activity (HeLa [14]): Dose-dependent effect
19 | c1cc(C2(c3ccc(OCCN4CCCCCC4)cc3)CCCCC2)ccc1OCCN1CCCCCC1 | 1.94 µM | > 30 µM | 17.5 µM | 
20 | CCC(CC)=C(c1ccc(OCCN2CCCCCC2)cc1)c1ccc(OCCN2CCCCCC2)cc1 | 1.57 µM | 8.87 µM | 6.02 µM | 
21 | c1cc(C(=C2CCCC2)c2ccc(OCCN3CCCCCC3)cc2)ccc1OCCN1CCCCCC1 | 2.7 µM | 20.1 µM | 26.2 µM | 
22 | CCC(=C(c1ccc(OCCCN(C)C)cc1)c1ccc(OCCCN(C)C)cc1)c1ccccc1 | > 10 µM |  |  | inhibition (Homo sapiens [1]): inactive; inhibition (Homo sapiens [2]): inactive
23 | CCC(=C(c1ccc(OCCN(C)C)cc1)c1ccc(OCCN(C)C)cc1)c1ccccc1 | 3.36 µM |  |  | inhibition (Homo sapiens [1]): inactive; inhibition (Homo sapiens [2]): inactive
24 | c1ccc(C(=C(c2ccc(OCCN3CCCCCC3)cc2)c2ccc(OCCN3CCCCCC3)cc2)C2CCCCC2)cc1 | > 10 µM | > 30 µM | > 30 µM | 
25 | CCC(=C(c1ccc(OCCN2CCCC2)cc1)c1ccc(OCCN2CCCC2)cc1)c1ccccc1 | 6.56 µM |  |  | inhibition (Homo sapiens [1]): inactive; inhibition (Homo sapiens [2]): inactive
26 | CCC(=C(c1ccc(OCCN2CCCCC2)cc1)c1ccc(OCCN2CCCCC2)cc1)c1ccccc1 | > 10 µM |  |  | inhibition (Homo sapiens [1]): inactive; inhibition (Homo sapiens [2]): inactive
27 | c1ccc(C(=C(c2ccc(OCCN3CCCCCC3)cc2)c2ccc(OCCN3CCCCCC3)cc2)c2ccccc2)cc1 | 1.18 µM | > 30 µM | 23.2 µM | Ki [5]: 1.1 µM
28 | C=C(c1ccc(OCCN2CCCCCC2)cc1)c1ccc(OCCN2CCCCCC2)cc1 | 1.04 µM | 10.7 µM | 9.8 µM | 
29 | CCC=C(c1ccc(OCCN2CCCCCC2)cc1)c1ccc(OCCN2CCCCCC2)cc1 | 1.46 µM | 22.6 µM | 26.7 µM | 
